Minimal effective dose data for 24 compounds are collected here from ChEMBL document CHEMBL3400141, “Substituted piperazines as nootropic agents: 2- or 3-phenyl derivatives structurally related to the cognition-enhancer DM235” (Bioorg Med Chem Lett, 2015).

This assay deals with Mus musculus. Put plainly: Cognition enhancing activity in sc dosed mouse assessed as reversal of scopolamine-induced amnesia measured up to 24 hrs treated 20 mins before training session by passive-avoidance test. The note with it: read-out: MED. In kind it is functional. A digest of the protocol: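 Mouse passive-avoidance test (Jarvik and Kopp, slightly modified). Compounds in DMSO/saline (1:10), given s.c. 20 min before training, tested in a 1:10 dose-dilution sequence. Amnesia induced by scopolamine 1.5 mg/kg i.p. immediately after punishment. Mean of 8–16 mice per group; activity reported as minimal effective dose (MED, mg/kg).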

Some results are limits rather than exact numbers.

As to `O=C(c1ccccc1)N1CCNCC1`, the minimal effective dose came to 0.1 mg/kg.
With `CC(=O)N1CCN(S(=O)(=O)c2ccc(F)cc2)C(C)C1` (centres undefined), the minimal effective dose turned out to be 0.1 mg/kg.
The result for `CC(=O)N1CCN(S(=O)(=O)c2ccc(F)cc2)CC1C` (centres undefined) reads 1 mg/kg; that for `CCC(=O)N1CCN(C(=O)c2ccccc2)C(C)C1` (centres undefined), 0.1 mg/kg.
As to `CCC(=O)N1CCN(C(=O)c2ccccc2)CC1C` (centres undefined), the minimal effective dose is over 10 mg/kg.
The result for `CC(=O)N1CCN(S(=O)(=O)c2ccc(F)cc2)CC1` reads 0.01 mg/kg.
With `CCC(=O)N1CCNC(c2ccccc2)C1` (centres undefined), the minimal effective dose was over 10 mg/kg.
`CC(=O)N1CCNC(c2ccccc2)C1` (centres undefined): the minimal effective dose is over 10 mg/kg.
With `O=S(=O)(c1ccc(F)cc1)N1CCNC(c2ccccc2)C1` (centres undefined), the minimal effective dose is over 10 mg/kg.
Regarding `CCC(=O)N1CCN(C(=O)c2ccccc2)C[C@@H]1c1ccccc1`, the minimal effective dose stood at 1 mg/kg.
For the compound `CCC(=O)N1CCN(C(=O)c2ccccc2)C[C@H]1c1ccccc1`, the minimal effective dose was determined as 0.1 mg/kg.
`CCC(=O)N1CCN(C(=O)c2ccccc2)C(c2ccccc2)C1` (centres undefined): the minimal effective dose stood at 1 mg/kg.
Turning to `CC(=O)N1CCN(S(=O)(=O)c2ccc(F)cc2)C(c2ccccc2)C1` (centres undefined), the minimal effective dose was found to be 10 mg/kg.
Turning to `CC(=O)N1CCN(S(=O)(=O)c2ccc(F)cc2)CC1c1ccccc1` (centres undefined), the minimal effective dose is over 10 mg/kg.
Turning to `CCC(=O)N1CCN(C(=O)c2ccccc2)CC1Cc1ccccc1` (centres undefined), the minimal effective dose is 1 mg/kg.
With `CCC(=O)N1CCN(C(=O)c2ccccc2)C(Cc2ccccc2)C1` (centres undefined), the minimal effective dose is 1 mg/kg.
As for `CCC(=O)N1CCNCC1`, the minimal effective dose was found to be 0.1 mg/kg.
The result for `CCC(=O)N1CCN2C(=O)c3ccccc3C2C1` (centres undefined) reads over 10 mg/kg; that for `O=C1c2ccccc2C2CN(S(=O)(=O)c3ccc(F)cc3)CCN12` (centres undefined), 0.1 mg/kg.
The result for `O=C(c1ccccc1)N1CCNC(c2ccccc2)C1` (racemic) reads over 10 mg/kg.
Turning to `CCC(=O)N1CCN(C(=O)c2ccccc2)CC1c1ccccc1` (racemic), the minimal effective dose was 0.1 mg/kg.
Turning to `NC(=O)CN1CCCC1=O` [PIRACETAM], the minimal effective dose came out at 30 mg/kg.
Take `CCC(=O)N1CCN(C(=O)c2ccccc2)CC1` [SUNIFIRAM]: the minimal effective dose was found to be 0.001 mg/kg.
With `O=C1CCC2CN(S(=O)(=O)c3ccc(F)cc3)CCN12` (centres undefined) [UNIFIRAM], the minimal effective dose turned out to be 0.001 mg/kg.
